What was measured:
Cavia porcellus [1] = organism: Cavia porcellus; assay: Inhibition of the Schulz-Dale (SD) reaction-induced contraction in trachea of guinea pig; type: functional
Method in brief: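 Tracheal zig-zag strips from passively sensitized guinea pigs, equilibrated 1 h in Krebs-Henseleit under 95% O2-5% CO2 at 37 °C. Contraction induced by OA at 10 µg/mL final bath concentration. Drug added cumulatively at 7-min intervals once contraction reached plateau; isotonic recording, relaxation scaled to papaverine maximum. Triplicate curves with 4–5 concentrations; IC50 by logit-log fit.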

Cavia porcellus [2] = assay: Effect on collapse time of antigen-induced bronchospasm in passively sensitized guinea pigs (at 50 mg/kg, po).MCT for untreated animals is 254+/-18.; type: functional
Mus musculus = assay: Acute lethal toxicity (minimum lethal dose; MLD, po) in mice.; type: organism-based; conditions: in vivo
Method in brief: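 Male dd mice (20–25 g), n = 3 per dose, given compound orally. Deaths observed for 7 days; MLD taken as the dose killing at least one mouse.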

Cavia porcellus [3] = assay: Effect on collapse time of antigen-induced bronchospasm in passively sensitized guinea pigs (at 25 mg/kg, po).MCT for untreated animals is 254+/-18.; type: functional
Cavia porcellus [4] = assay: Effect on heart rate 1(mins) after intravenous administration in anesthetized guinea pigs after intravenous administration of 3 mg/kg; type: functional
Method in brief: (§1)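 Male guinea pigs anesthetized with pentobarbital sodium (50 mg/kg ip), ventilated via tracheotomy with room air (60/min, 10 mL/kg). Left-ventricular cannula via left common carotid to a pressure transducer for LVP and LV dP/dtmax; heart rate triggered by LVP. Drug given iv through the left jugular vein, vehicle PEG 400 diluted with saline. Change expressed as % of pretreatment value; mean ± SEM, n = 5.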

Cavia porcellus [5] = assay: Effect of the compound (intravenous administration) on anaphylactic bronchoconstriction in passively sensitized guinea pigs.; type: functional; conditions: Lung
Method in brief: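 Male Hartley guinea pigs (350–450 g) passively sensitized ip with rabbit anti-OA serum 16–24 h before. Urethane anesthesia (1.5 g/kg ip), gallamine 10 mg/kg iv, ventilated 60–70 strokes/min. Konzett–Rössler air overflow after OA challenge 5 mg/kg iv. Compound in PEG 400 diluted with saline, given iv 90 s after challenge. ED50 by linear regression of AUC versus log dose.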

Cavia porcellus [6] = assay: Effect on left ventricular dP/dtmax 5(mins) after intravenous administration in anesthetized guinea pigs after a intravenous administration of 3 mg/kg; type: functional, Heart left ventricle; method in brief: as §1
Cavia porcellus [7] = organism: Cavia porcellus; assay: Inhibitory effect on spasmogen (carbachol) induced contraction of guinea pig tracheal strips.; type: functional; conditions: Trachea
Method in brief: (§2)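 Zig-zag tracheal strips from normal guinea pigs, equilibrated 1 h in Krebs–Henseleit (95% O2/5% CO2, 37 °C). Contracted with carbachol 3 × 10⁻⁶ mol final, histamine 3 × 10⁻⁵ mol, or LTD4 50 µg/mL. Drug added cumulatively every 7 min after the plateau; isotonic recording. IC50 for 50% relaxation by least-squares regression.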

Cavia porcellus [8] = assay: Effect on collapse time of antigen-induced bronchospasm in passively sensitized guinea pigs (at 25 mg/kg, po). MCT for untreated animals is 254+/-18; type: functional
Cavia porcellus [9] = organism: Cavia porcellus; assay: Inhibitory effect on spasmogen (leukotriene, LTD4) induced contraction of guinea pig tracheal strips.; type: functional; conditions: Trachea; method in brief: as §2
Cavia porcellus [10] = assay: Effect on left ventricular dP/dtmax 3(mins) after intravenous administration in anesthetized guinea pigs after a intravenous administration of 3 mg/kg; type: functional, Heart left ventricle; method in brief: as §1
Cavia porcellus [11] = organism: Cavia porcellus; assay: Inhibitory effect on spasmogen (histamine) induced contraction of guinea pig tracheal strips.; type: functional; conditions: Trachea; method in brief: as §2
Cavia porcellus [12] = assay: Effect on heart rate 0(mins) after intravenous administration in anesthetized guinea pigs after intravenous administration of 3 mg/kg; type: functional; method in brief: as §1
Cavia porcellus [13] = assay: Effect of the compound (peroral administration) on anaphylactic bronchoconstriction in passively sensitized guinea pigs.; type: functional; conditions: Lung, po
Method in brief: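 Male Hartley guinea pigs (350–450 g) passively sensitized ip with rabbit anti-OA serum 16–24 h before. Urethane-anesthetized, gallamine-paralysed, ventilated. Air overflow (Konzett–Rössler) after OA 5 mg/kg iv. Compound suspended in 0.3% Tween 80, given orally 1 h before challenge. ED50 by linear regression of AUC versus log dose.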

Cavia porcellus [14] = assay: Effect on heart rate 5(mins) after intravenous administration in anesthetized guinea pigs after intravenous administration of 3 mg/kg; type: functional; method in brief: as §1
Cavia porcellus [15] = assay: Effect on left ventricular dP/dtmax 0(mins) after intravenous administration in anesthetized guinea pigs after a intravenous administration of 3 mg/kg; type: functional, Heart left ventricle; method in brief: as §1
Cavia porcellus [16] = assay: Effect on heart rate 3(mins) after intravenous administration in anesthetized guinea pigs after intravenous administration of 3 mg/kg; type: functional; method in brief: as §1
Cavia porcellus [17] = assay: Effect on left ventricular dP/dtmax 1(mins) after intravenous administration in anesthetized guinea pigs after a intravenous administration of 3 mg/kg; type: functional, Heart left ventricle; method in brief: as §1
Cavia porcellus [18] = assay: Effect on heart rate 5(mins) after intravenous administration in anesthetized guinea pigs; type: functional
Method in brief: (§3)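 Male guinea pigs under pentobarbital (50 mg/kg ip), tracheotomy, room-air ventilation at 60/min, 10 mL/kg. Carotid cannula advanced into the left ventricle to read LVP and LV dP/dtmax; heart rate triggered from LVP. Single 3 mg/kg iv dose via jugular vein. Values are percent of pretreatment, n = 5.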

Cavia porcellus [19] = assay: Effect on left ventricular dP/dtmax 3(mins) after intravenous administration in anesthetized guinea pigs; type: functional, Heart left ventricle; method in brief: as §3
Cavia porcellus [20] = assay: Effect on heart rate 3(mins) after intravenous administration in anesthetized guinea pigs; type: functional; method in brief: as §3
Cavia porcellus [21] = assay: Effect on heart rate 0(mins) after intravenous administration in anesthetized guinea pigs.; type: functional; method in brief: as §3
Cavia porcellus [22] = assay: Effect on heart rate 1(mins) after intravenous administration in anesthetized guinea pigs.; type: functional; method in brief: as §3
Cavia porcellus [23] = assay: Effect on left ventricular dP/dtmax 5(mins) after intravenous administration in anesthetized guinea pigs; type: functional, Heart left ventricle; method in brief: as §3
Cavia porcellus [24] = assay: Effect on left ventricular dP/dtmax 0(mins) after intravenous administration in anesthetized guinea pigs.; type: functional, Heart left ventricle; method in brief: as §3
Cavia porcellus [25] = assay: Effect on left ventricular dP/dtmax 1(mins) after intravenous administration in anesthetized guinea pigs.; type: functional, Heart left ventricle; method in brief: as §3

Row | SMILES | IC50 (Cavia porcellus [1]) [µM] | MLD (Mus musculus) [mg/kg] | other results
1 | CCCCn1cnc2c(=O)n(CCCC)c3ccccc3c21 | 5.47 | > 300 | MCT (Cavia porcellus [2]): 504 s
2 | CCCn1c(=O)c2ncn(C)c2c2ccccc21 | 10.7 | 300 | 
3 | CCCCn1c(=O)c2ncn(C)c2c2cc(C)ccc21 | 7.97 | > 300 | MCT (Cavia porcellus [2]): 356 s
4 | CCCCn1c(=O)c2nnn(C)c2c2ccccc21 | 1.58 | > 300 | MCT (Cavia porcellus [2]): 296 s
5 | C=CCCn1c(=O)c2ncn(C)c2c2ccccc21 | 5.62 | 200 | MCT (Cavia porcellus [2]): 342 s
6 | CCCCn1c(=O)c2ncn(CCC)c2c2ccccc21 | 3.99 | > 300 | 
7 | CCCCn1c(=O)c2ncn(CC)c2c2ccccc21 | 4.9 | > 300 | 
8 | CCCCn1c(=O)c2nc(S)n(C)c2c2ccccc21 | 8.2 | > 300 | 
9 | Cn1cnc2c(=O)n(Cc3ccco3)c3ccccc3c21 | > 30 |  | 
10 | Cn1cnc2c(=O)n(C3CCCC3)c3ccccc3c21 | 6.58 | 300 | 
11 | CCCCn1c(=O)c2ncn(C(C)C)c2c2ccccc21 | 2.6 | > 300 | MCT (Cavia porcellus [3]): 425 s
12 | CCCCn1c(=O)c2ncn(C)c2c2ccccc21 | 0.25 | > 300 | Heart rate (Cavia porcellus [4]): 98.5%; ED50 (Cavia porcellus [5]): 0.42 mg/kg; LV dP/dtmax (Cavia porcellus [6]): 99.4%; IC50 (Cavia porcellus [7]): 27.2 µM; MCT (Cavia porcellus [8]): 342 s; IC50 (Cavia porcellus [9]): 9.19 µM; LV dP/dtmax (Cavia porcellus [10]): 98.9%; IC50 (Cavia porcellus [11]): 2.12 µM; Heart rate (Cavia porcellus [12]): 100%; ED50 (Cavia porcellus [13]): 44.9 mg/kg; Heart rate (Cavia porcellus [14]): 101%; LV dP/dtmax (Cavia porcellus [15]): 100%; Heart rate (Cavia porcellus [16]): 101%; LV dP/dtmax (Cavia porcellus [17]): 91.6%
13 | CCCCn1c(=O)c2nc(-c3ccc(OC)cc3)n(C)c2c2ccccc21 | > 30 |  | 
14 | CCCCn1c(=O)c2ncn(C)c2c2ccc(Cl)cc21.Cl | 1.52 | > 300 | MCT (Cavia porcellus [2]): 289 s
15 | CCCCn1c(=O)c2nc(-c3ccccc3)n(C)c2c2ccccc21 | > 30 |  | 
16 | Cn1c(=O)c2[nH]cnc2n(C)c1=O.Cn1c(=O)c2[nH]cnc2n(C)c1=O.NCCN [AMINOPHYLLINE] | 16.7 |  | ED50 (Cavia porcellus [5]): 7.8 mg/kg; IC50 (Cavia porcellus [7]): 37.7 µM; Heart rate (Cavia porcellus [18]): 105%; LV (Cavia porcellus [19]): 117%; Heart rate (Cavia porcellus [20]): 105%; IC50 (Cavia porcellus [9]): 23.6 µM; IC50 (Cavia porcellus [11]): 33.2 µM; Heart rate (Cavia porcellus [21]): 100%; Heart rate (Cavia porcellus [22]): 108%; ED50 (Cavia porcellus [13]): 51.7 mg/kg; LV (Cavia porcellus [23]): 116%; LV (Cavia porcellus [24]): 100%; LV (Cavia porcellus [25]): 125%
17 | Cn1c(=O)c2nc[nH]c2n(C)c1=O.O [THEOPHYLLINE] | 6.52 |  | MCT (Cavia porcellus [3]): 389 s

More lines, main results first:

Row | IC50 (Cavia porcellus [1]) [µM] | SMILES | MLD (Mus musculus) [mg/kg] | other results
18 | > 30 | CCCCn1c(=O)c2ncn(Cc3ccccc3)c2c2ccccc21 |  | 
19 | > 30 | Cn1cnc2c(=O)n(CC(=O)O)c3ccccc3c21 |  | 
20 | > 30 | CCn1c(=O)c2ncn(C)c2c2ccccc21 |  | 
21 | > 30 | CCCCn1c(=O)c2ncn(C)c2c2c(C)cccc21 |  | 
22 | > 30 | CCCCn1c(=O)c2nc(O)n(C)c2c2ccccc21 |  | 
23 | > 30 | CCCCn1c(=O)c2ncn(-c3ccccc3)c2c2ccccc21 |  | 
24 | > 30 | Cn1cnc2c(=O)n(C)c3ccccc3c21 |  | 
25 | > 30 | CCCCn1c(=O)c2ncn(C)c2c2cc(Cl)ccc21 |  | 
26 | > 30 | COCCn1c(=O)c2ncn(C)c2c2ccccc21 |  | 
27 | > 30 | CCCCn1c2c(c3c(ncn3C)c1=O)CCCC2 |  | 
28 | > 30 | CCCCn1c(=O)c2nc(-c3ccc(Cl)c(Cl)c3)n(C)c2c2ccccc21 |  | 
29 | > 30 | CCCCn1c(=O)c2ncn(C)c2c2cc(OC)c(OC)cc21 |  | 
30 | > 30 | CCCCCn1c(=O)c2ncn(C)c2c2ccccc21 |  | 
31 | > 30 | CCCCn1c(=O)c2nc(-c3ccco3)n(C)c2c2ccccc21 |  | 
32 | > 30 | CC(C)Cn1c(=O)c2ncn(C)c2c2ccccc21 |  | 
33 | > 30 | CCCCn1c(=O)c2nc(C)n(C)c2c2ccccc21 |  | 
34 | > 30 | Cn1cnc2c(=O)n(Cc3ccccc3)c3ccccc3c21 |  | 
